Series [1] concerns Human immunodeficiency virus 1. As to the kind of experiment: Antiviral activity against wild type HIV1 LAI-3B infected in human C8166 cells assessed as inhibition of virus-induced cytopathic effect by MTT assay. The series is classed as functional, organism-based. As to conditions: Human immunodeficiency virus 1, LAI-3B. The procedure, abridged:
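C8166 cells infected with wild-type HIV-1 LAI (strain IIIB); EC50 = concentration protecting cells from viral cytopathogenicity by 50%, read by MTT; means of at least two separate experiments.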

Series [2] has as its system Human immunodeficiency virus 1. The series is described as follows: Antiviral activity against HIV1 A17 harboring reverse transcriptase Y181C mutant infected in human C8166 cells assessed as inhibition of virus-induced cytopathic effect by MTT assay. The series is classed as functional, organism-based. As to conditions: Human immunodeficiency virus 1, A17, C8166. The procedure, abridged: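 C8166 cells infected with mutant HIV-1 strain A17; protection from viral cytopathogenicity read by MTT. EC50 is the compound concentration that protects cells from viral cytopathic effect by 50%. Values are means of at least two separate experiments.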

A short description of series [3]: Cytotoxicity against human C8166 cells by MTT assay. The series is classed as cell-based. Summed up:
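Normal uninfected C8166 cells; MTT viability readout; CC50 = concentration reducing viability by 50%; means of at least two separate experiments.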
Background: Tetrazolium dyes change colour on reduction, which living cells bring about.

Series [4] is described as follows: Selectivity index, ratio of CC50 for human C8166 cells to EC50 for wild type HIV1 LAI-3B. Format: toxicity, cell-based. As to conditions: read-out: Ratio CC50/EC50. The procedure, abridged:
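Ratio CC50/EC50, where CC50 is from MTT viability of uninfected C8166 cells and EC50 is 50% protection of wild-type HIV-1 IIIB-infected C8166 cells from cytopathogenicity (MTT); inputs are means of at least two experiments.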

In the case of `O=C(O)c1cn(Cc2ccc(F)cc2)c2ccc(Cc3cccc(Cl)c3F)c(O)c2c1=O`, the EC50 (usually the concentration giving half of the maximal effect) worked out at 9.34 µM in series [1] and 22.5 µM in series [2]. Half-maximal cytotoxicity in series [3] (CC50) was put at 65.8 µM. Moreover, in series [4], the selectivity ratio is 7.04.

`O=C(O)c1cn(Cc2ccccc2)c2ccc(Cc3cccc(Cl)c3F)c(O)c2c1=O`: the EC50 in series [1] amounted to 3.17 µM; in series [2], 17.9 µM. Further, in series [3], the 50% cytotoxic concentration (CC50) (usually the concentration that lowers cell viability or growth by half) was determined as 20.3 µM. The selectivity ratio in series [4] stood at 6.42.

With `O=C(O)c1cn(Cc2ccccc2)c2ccc(Cc3ccccc3F)c(O)c2c1=O`, the figures for the EC50 in series [1] and in series [2] were 20.9 µM and 51.2 µM, respectively. Moreover, the CC50 in series [3] stood at 156 µM. In series [4], the selectivity ratio stood at 7.49.

Consider `O=C(O)c1cn(Cc2cccc(F)c2)c2ccc(Cc3cccc(Cl)c3F)c(O)c2c1=O`, for which the EC50 in series [1] came to 4.93 µM; in series [2], 19.1 µM. The same compound displayed a half-maximal cytotoxic concentration (CC50) in series [3] of 69 µM. Besides, the selectivity ratio in series [4] turned out to be 14.

With `Cc1ccc(-n2cc(C(=O)O)c(=O)c3c(O)c(Cc4cccc(Cl)c4F)ccc32)cc1`, the EC50 in series [1] was 3.58 µM; in series [2], 67.9 µM. Besides, in series [3], the midpoint of cytotoxicity, the CC50, lay at 194 µM. For the same compound, the selectivity ratio in series [4] stood at 54.2.

As to `CC(C)[C@@H](CO)n1cc(C(=O)O)c(=O)c2c(O)c(Cc3cccc(Cl)c3F)ccc21`, in series [2], the EC50 was determined as 0.085 µM.

As for `O=C(O)c1cn(-c2ccc(Br)cc2)c2ccc(Cc3cccc(Cl)c3F)c(O)c2c1=O`, the EC50 in series [1] came to 7.12 µM; in series [2], 33.2 µM. Moreover, in series [3], the CC50 is 85 µM. Besides, in series [4], the selectivity ratio came to 11.9.

For the compound `Cc1cccc(-n2cc(C(=O)O)c(=O)c3c(O)c(Cc4cccc(Cl)c4F)ccc32)c1`, the EC50 in series [1] worked out at 20.5 µM; in series [2] it was 43.7 µM. In series [3], this compound registered a CC50 of 71.5 µM. Also, the selectivity ratio in series [4] turned out to be 3.49.

Turning to `COc1cc2c(cc1Cc1cccc(Cl)c1F)c(=O)c(C(=O)O)cn2[C@H](CO)C(C)C` [ELVITEGRAVIR], the EC50 in series [2] came to 0.001 µM.

In the case of `Cc1ccc(Cn2cc(C(=O)O)c(=O)c3c(O)c(Cc4cccc(Cl)c4F)ccc32)cc1`, the EC50 was 5.55 µM in series [1] and 29.2 µM in series [2]. In series [3], this compound came in with a CC50 of 256 µM. The selectivity ratio in series [4] is 46.

As for `O=C(O)c1cn(Cc2ccc(F)c(F)c2)c2ccc(Cc3cccc(Cl)c3F)c(O)c2c1=O`, the EC50 in series [1] was 5.74 µM; in series [2] it was 24.2 µM. For the same compound, the midpoint of cytotoxicity in series [3], the CC50, lay at 71.4 µM. The selectivity ratio in series [4] was found to be 12.4.

Take `O=C(O)c1cn(Cc2ccccc2F)c2ccc(Cc3cccc(Cl)c3F)c(O)c2c1=O`: the EC50 worked out at 3.27 µM in series [1] and 24.2 µM in series [2]. The compound also yielded a CC50 in series [3] of 44.9 µM. Further, in series [4], the selectivity ratio worked out at 13.7.

Turning to `O=C(O)c1cn(-c2ccccc2)c2ccc(Cc3cccc(Cl)c3F)c(O)c2c1=O`, the EC50 in series [1] came to 308 µM. The same compound returned a CC50 in series [3] of 388 µM. In addition, in series [4], the selectivity ratio was 1.26.

As for `O=C(O)c1cn(Cc2ccccc2F)c2ccc(Cc3ccccc3F)c(O)c2c1=O`, the EC50 worked out at 6.46 µM in series [1] and 27.2 µM in series [2]. Moreover, the CC50 in series [3] was 67.1 µM. Also, the selectivity ratio in series [4] came out at 10.4.

For the compound `Cc1ccc(-n2cc(C(=O)O)c(=O)c3c(O)c(Cc4cccc(Cl)c4F)ccc32)cc1C`, the EC50 in series [1] was 24.9 µM; in series [2], 32.8 µM. The same compound displayed a CC50 in series [3] of 316 µM. The selectivity ratio in series [4] is 12.7.
